The Kd is the equilibrium constant for the complex coming apart. High values mean a looser complex, low ones a tighter complex.

In ChEMBL document CHEMBL1131635 (J Med Chem, 1998) one finds Kd data, which are given here for 13 molecules.

The assay deals with T1, Phosphoglycerate kinase (Saccharomyces cerevisiae S288c, UniProt P00560).
T1 sequence (P00560 whole entry): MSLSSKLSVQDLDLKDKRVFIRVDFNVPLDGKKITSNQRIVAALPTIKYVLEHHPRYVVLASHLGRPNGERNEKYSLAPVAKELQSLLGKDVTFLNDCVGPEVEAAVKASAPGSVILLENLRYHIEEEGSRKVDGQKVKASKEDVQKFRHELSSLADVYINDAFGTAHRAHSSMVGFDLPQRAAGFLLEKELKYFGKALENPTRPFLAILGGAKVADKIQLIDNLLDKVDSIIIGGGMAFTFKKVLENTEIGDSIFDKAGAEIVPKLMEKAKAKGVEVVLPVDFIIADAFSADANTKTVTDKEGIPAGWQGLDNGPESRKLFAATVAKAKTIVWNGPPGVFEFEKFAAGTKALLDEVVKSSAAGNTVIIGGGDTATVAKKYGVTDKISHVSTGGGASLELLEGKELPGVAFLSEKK
The assay is described as follows: Dissociation constant of phosphoglycerate kinase (PGK) at pH (3.0-11.0) was determined. The gist of the method:
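Free bisphosphonic acids in stirred solution were titrated from pH 11 down to pH 3 by controlled addition of 0.1 M HCl using an autotitrator with a combined glass electrode. The titration curves were plotted over pH 3–11, and successive pKa values of the phosphonic acid groups were calculated from the experimental data.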

Molecule `O=C(CCCP(=O)(O)O)CP(=O)(O)O` showed a Kd of 19 µM.
`O=C(CP(=O)(O)O)NCC(F)(F)P(=O)(O)O` gave a Kd of 2 µM.
In the case of `O=P(O)(O)CCCCC(F)(F)P(=O)(O)O` it was 4 µM.
In the case of `O=P(O)(O)CCCCCCP(=O)(O)O` it was 2130 µM; in that of `O=C(CCP(=O)(O)O)CP(=O)(O)O`, 2 µM; in that of `O=C(CCC(F)(F)P(=O)(O)O)C(F)(F)P(=O)(O)O`, 5 µM.
To `O=C(CCP(=O)(O)O)C(F)(F)P(=O)(O)O` belongs 3 µM; to `O=C(CCCP(=O)(O)O)C(F)(F)P(=O)(O)O`, 76 µM; to `O=P(O)(O)C(F)(F)COCC(F)(F)P(=O)(O)O`, 265 µM.
Molecule `O=C(CP(=O)(O)O)NCCP(=O)(O)O` yielded a Kd of 675 µM.
To `O=P(O)(O)C(F)(F)C(O)(O)C(F)(F)P(=O)(O)O` belongs 72 µM; to `O=P(O)(O)C(F)(F)CCCCC(F)(F)P(=O)(O)O`, 1000 µM.
In the case of `O=C(NCCP(=O)(O)O)C(F)(F)P(=O)(O)O`, binding was characterised by a dissociation constant (Kd) of 6 µM. This Kd lies about 170-fold lower than the previous one.
